Values after ≈ are worked out from the molar mass of the structure shown. Active and inactive are the calls of the source. The rule behind the calls is not given here.
Legend:
Escherichia coli [1] = assay: In vitro inhibition of Puromycin reaction in the ribosomes from Escherichia coli; format: functional; details: read-out: ED50 (the source's name)
Escherichia coli [2] = assay: In vitro inhibition of modified fragment reaction using ribosomes from Escherichia coli; format: functional; details: read-out: ED50 (the source's name)
Escherichia coli [3] = assay: In vitro inhibition of polyuridylic acid dependent polyphenylalanine synthesis using ribosomes from Escherichia coli; format: functional; details: read-out: ED50 (the source's name)
Escherichia coli [4] = assay: In vitro inhibition of cell growth in Escherichia coli MRE600; format: functional; details: read-out: ED50 (the source's name)
L1210 [5] = assay: In vitro inhibition of cell growth in L1210 murine leukemia cells; format: functional; details: Mus musculus, read-out: ID50 (the source's name)
Saccharomyces cerevisiae [6] = assay: In vitro inhibition of modified fragment reaction using ribosomes from Saccharomyces cerevisiae; format: functional; details: read-out: ED50 (the source's name)
Saccharomyces cerevisiae [7] = assay: In vitro inhibition of polyuridylic acid dependent polyphenylalanine synthesis using ribosomes from Saccharomyces cerevisiae; format: functional; details: read-out: ED50 (the source's name)
[8] = Water solubility was determined
[9] = lipophilicity parameter(Rm) was determined; format: physicochemical; details: RP-8 HPTLC, 60% methanol/water
Outline: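 Rf measured by reversed-phase RP-8 HPTLC, eluent 60% methanol/water; Rm computed as log(1/Rf − 1).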

[10] = Partition coefficient (logP); details: octanol/water
L1210 [11] = assay: In Vivo evaluation for the acute toxicity by L1210 clonogenic assay; format: functional, Mus musculus
[12] = In Vivo evaluation for the acute toxicity in mice; details: mouse
T-24 = assay: In vitro inhibition of cell growth in T24 bladder carcinoma cell line; format: functional; details: Homo sapiens, read-out: ID50 (the source's name)
[13] = (§1) Kinetic constant was determined
WiDr [14] = assay: In vitro inhibition of cell growth in Human WiDr colon carcinoma cell line; format: functional; details: read-out: ID50 (the source's name)
Escherichia coli [15] = assay: In vitro inhibition of cell growth in Escherichia coli; format: functional; details: read-out: ED50 (the source's name)
Escherichia coli [16] = assay: In vitro inhibition of modified fragment reaction using ribosomes from Escherichia coli; Inactive at 100 uM; format: functional
Outline: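 Peptidyl transferase assayed by the fragment-reaction protocol, but with intact N-acetyl-Phe-tRNA as substrate in place of its terminal pentanucleotide; ribosomes from the organism named in the line; 50% inhibitory value derived.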

Saccharomyces cerevisiae [17] = assay: In vitro inhibition of polyuridylic acid dependent polyphenylalanine synthesis using ribosomes from Saccharomyces cerevisiae; Inactive at 100 uM; format: functional
[18] = lipophilicity parameter (Rm) was determined; details: RP-8 HPTLC, 60% methanol/water
[19] = as §1; format: ADME
WiDr [20] = assay: In vitro inhibition of cell growth in Human WiDr colon carcinoma cell line; NT means not tested; format: functional; details: read-out: ID50 (the source's name)
Outline: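 Human tumor cell line cytotoxicity measured by the automated PIT method (propidium iodide, ink, Triton X-100); ID50 calculated.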

| EC50 (Escherichia coli [3]) | Structure (SMILES) | EC50 (Escherichia coli [1]) | EC50 (Escherichia coli [2]) | EC50 (Escherichia coli [4]) | IC50 (L1210 [5]) | EC50 (Saccharomyces cerevisiae [6]) | EC50 (Saccharomyces cerevisiae [7]) | solubility [8] | logP [10] | T/C (L1210 [11]) | LD50 [12] | IC50 (T-24) | log k0 [13] | IC50 (WiDr [14]) | EC50 (Escherichia coli [15]) | Rm [18] | also measured |
| --- | --- | --- | --- | --- | --- | --- | --- | --- | --- | --- | --- | --- | --- | --- | --- | --- | --- |
| 6.6 µM | Cc1nc(O)nc(O)c1/C=C/C(=O)N[C@@H](CO)C[S+]([O-])CSC1CCCCC1 (stereo not given in full) | 0.04 µM | 5.2 µM | 7.5 µM | 0.6 µM | 12 µM | 5.1 µM | – | – | – | – | – | – | – | – | – | – |
| 31 µM | Cc1nc(O)nc(O)c1/C=C/C(=O)N[C@@H](CO)C[S+]([O-])CSC(C)(C)C (stereo not given in full) | 0.31 µM | 27.5 µM | – | – | 100 µM | 900 µM | – | – | – | – | – | – | – | – | – | – |
| 86 µM | Cc1nc(O)nc(O)c1/C=C/C(=O)N[C@@H](C)C[S+]([O-])CCl (stereo not given in full) | – | – | – | 0.15 µM | – | – | – | – | – | – | – | – | – | 7.5 µM | – | ED50 (Escherichia coli [16]): inactive; ED50 (Saccharomyces cerevisiae [17]): inactive |
| 140 µM | CCC[S+]([O-])C[C@H](CO)NC(=O)/C=C/c1c(C)nc(O)nc1O (stereo not given in full) | 0.23 µM | 4.5 µM | 36 µM | 0.75 µM | 6.2 µM | 42 µM | – | – | – | – | – | – | – | – | – | – |
| 8.5 µM | CCCCCCCCSC[S+]([O-])C[C@H](C)NC(=O)/C=C/c1c(C)nc(O)nc1O (stereo not given in full) | 0.46 µM | 46 µM | – | 0.03 µM | 60 µM | 1.4 µM | 15 µg/mL (≈ 33.8 µM) | > 2.42 | – | – | 0.14 µM | – | 0.28 µM | 15 µM | 1.151 | Log Ko [19]: 3.533 |
| – | Cc1nc(O)nc(O)c1/C=C/C(=O)N[C@@H](CO)C[S@@+]([O-])CCl | – | – | – | – | – | – | – | – | – | – | – | – | – | 20 µM | – | – |
| 1.8 µM | CCCCCCCCCC[S+]([O-])C[C@H](CO)NC(=O)/C=C/c1c(C)nc(O)nc1O (stereo not given in full) | 0.08 µM | 5000 µM | – | 0.14 µM | 700 µM | 0.2 µM | – | – | – | – | – | – | – | 3 µM | – | – |
| 34 µM | CC(=O)NCCSC[S+]([O-])C[C@H](CO)NC(=O)/C=C/c1c(C)nc(O)nc1O (stereo not given in full) | 1 µM | 60 µM | 100 µM | 1.9 µM | 56 µM | 32 µM | – | – | – | – | – | – | – | – | – | – |
| 80 µM | CCC[S+]([O-])C[C@H](C)NC(=O)/C=C/c1c(C)nc(O)nc1O (stereo not given in full) | 0.38 µM | – | 9.5 µM | 0.45 µM | – | 200 µM | – | – | – | – | – | – | – | – | – | – |
| 3 µM | CCCSC[S+]([O-])C[C@H](CO)NC(=O)/C=C/c1c(C)nc(O)nc1O (stereo not given in full) | 0.08 µM | 5.5 µM | 5 µM | 0.14 µM | 7.5 µM | 7 µM | 1500 µg/mL (≈ 3850 µM) | -0.665 | – | – | 0.65 µM | 0.117 | 0.89 µM | – | – | Rm [9]: -0.261 |

| Structure (SMILES) | EC50 (Escherichia coli [3]) | EC50 (Escherichia coli [1]) | EC50 (Escherichia coli [2]) | EC50 (Escherichia coli [4]) | IC50 (L1210 [5]) | EC50 (Saccharomyces cerevisiae [6]) | EC50 (Saccharomyces cerevisiae [7]) | solubility [8] | logP [10] | T/C (L1210 [11]) | LD50 [12] | IC50 (T-24) | log k0 [13] | IC50 (WiDr [14]) | EC50 (Escherichia coli [15]) | Rm [18] | also measured |
| --- | --- | --- | --- | --- | --- | --- | --- | --- | --- | --- | --- | --- | --- | --- | --- | --- | --- |
| CSC[S+]([O-])C[C@H](CO)NC(=O)/C=C/c1c(C)[nH]c(=O)[nH]c1=O (stereo not given in full) | 8.5 µM | 0.1 µM | 3.2 µM | 11 µM | 0.48 µM | 2.8 µM | 5.2 µM | 3800 µg/mL (≈ 10500 µM) | -1.71 | 117% | 0.26 mg/kg | 0.91 µM | -0.676 | 0.92 µM | – | – | Rm [9]: -0.638 |
| CCCCCC[S+]([O-])C[C@H](CO)NC(=O)/C=C/c1c(C)nc(O)nc1O (stereo not given in full) | 0.75 µM | 0.18 µM | 7.5 µM | – | 0.14 µM | 5 µM | 0.14 µM | 890 µg/mL (≈ 2310 µM) | 0.41 | 135% | 1.6 mg/kg | 0.35 µM | – | 0.39 µM | 3 µM | 0.235 | Log Ko [19]: 1.111 |
| CCCCCCCCSC[S+]([O-])C[C@H](CO)NC(=O)/C=C/c1c(C)nc(O)nc1O (stereo not given in full) | 1.6 µM | 0.25 µM | 60 µM | – | 0.1 µM | 300 µM | 1.3 µM | 13 µg/mL (≈ 28.3 µM) | > 2.42 | 151% | 29.5 mg/kg | 0.06 µM | – | 0.22 µM | 4.4 µM | 0.895 | Log Ko [19]: 3.333 |
| CCCCCCC[S+]([O-])C[C@H](CO)NC(=O)/C=C/c1c(C)nc(O)nc1O (stereo not given in full) | 0.48 µM | 0.04 µM | 9 µM | – | 0.15 µM | 5.8 µM | 0.1 µM | 220 µg/mL (≈ 551 µM) | 1.02 | 330% | 6.1 mg/kg | 0.16 µM | – | 0.28 µM | 1.4 µM | 0.56 | Log Ko [19]: 1.771 |
| CCCCSC[S+]([O-])C[C@H](C)NC(=O)/C=C/c1c(C)nc(O)nc1O (stereo not given in full) | 3 µM | 0.05 µM | 12.1 µM | 2.5 µM | 0.05 µM | 15 µM | 1.9 µM | 940 µg/mL (≈ 2430 µM) | 0.819 | 164% | 16.5 mg/kg | 0.09 µM | 1.29 | 0.16 µM | – | 0.218 | – |
| CCCCCSC[S+]([O-])C[C@H](CO)NC(=O)/C=C/c1c(C)nc(O)nc1O (stereo not given in full) | 1 µM | 0.03 µM | 2.6 µM | 1 µM | 0.06 µM | 2.7 µM | 0.17 µM | 280 µg/mL (≈ 671 µM) | 0.6 | 386% | 4.7 mg/kg | 0.28 µM | 1.168 | 0.4 µM | – | 0.16 | – |
| CCCCSC[S+]([O-])C[C@H](CO)NC(=O)/C=C/c1c(C)nc(O)nc1O (stereo not given in full) | 1.8 µM | 0.06 µM | 5.1 µM | 3 µM | 0.1 µM | 4.8 µM | 1 µM | 570 µg/mL (≈ 1410 µM) | 0.143 | 156% | 2.33 mg/kg | 0.23 µM | 0.777 | 0.31 µM | – | -0.028 | – |
| CSC[S+]([O-])C[C@H](C)NC(=O)/C=C/c1c(C)nc(O)nc1O (stereo not given in full) | 14.6 µM | 0.25 µM | 18 µM | 5.6 µM | 0.07 µM | 39 µM | 50 µM | 18000 µg/mL (≈ 52100 µM) | -0.699 | 216% | 2.33 mg/kg | 0.44 µM | -0.209 | – | – | -0.404 | IC50 (WiDr [20]): 0.58 µM |

— ChEMBL document CHEMBL1124574, “Lipophilic analogues of sparsomycin as strong inhibitors of protein synthesis and tumor growth: a structure-activity relationship study” (J Med Chem, 1989)
